Consider 2 compounds from ChEMBL document CHEMBL1773034 (J Nat Prod, 2011).

The source made the active and inactive calls. The rule behind the calls is not given here.

Series [1] deals with THP-1. The series is described as follows: Antiinflammatory activity against human THP1 cells assessed as inhibition of LPS-induced ZFP36 gene expression at 10 uM pretreated for 1 hr before LPS challenge measured after 2 hrs by RT-qPCR relative to control. It counts as functional. The essentials:
(§1)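 THP-1 monocytes, PMA-differentiated to macrophages, pretreated 1 h with compound in DMSO (0.1% final), then stimulated with 1 μg/mL LPS. Cells lysed in wells at 2, 4, 6 and 10 h post-LPS; TaqMan two-step RT-qPCR, ROX-normalized, ΔΔCT with unstimulated control set to 1. Means ± SE, three independent experiments.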
For orientation: Real-time PCR tracks product formation cycle by cycle.

For series [2], the system named is THP-1. Description: Antiinflammatory activity against human THP1 cells of assessed as inhibition of LPS-induced TNFalpha gene expression at 10 uM pretreated for 1 hr before LPS challenge measured after 2 hrs by RT-qPCR relative to control. It counts as functional. In outline: as §1
Series [3] concerns THP-1. The series is described as follows: Antiinflammatory activity against human THP1 cells of assessed as inhibition of LPS-induced TNFalpha protein synthesis at 10 uM pretreated for 1 hr before LPS challenge measured after 2 to 10 hrs relative to control. It counts as functional.
The nature of series [4]: Cytotoxicity against human THP1 cells after 24 hrs by erythrosin B staining. It counts as cell-based. The settings on record: THP-1 cells, read-out: LD50. The essentials: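 THP-1 monocytes given five increasing concentrations (1-50 μM for the flavone; 1-100 μM for indomethacin) from DMSO stocks, final DMSO 0.1%, in RPMI 1640 with 10% FBS. Incubated 24 h at 37 C, 5% CO2. Cells were mixed 1:1 with 0.1% erythrosin B in PBS and counted by hemocytometer, with unstained cells taken as viable. LD50 was calculated from dose-response curves.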

Series [5] can be described thus: Selectivity ratio of IC50 for human recombinant COX2 to IC50 for ram seminal vesicle COX1. In kind it is tissue-based. The essentials:
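Enzymes were human recombinant COX-2 (0.5 unit/reaction) and ram seminal vesicle COX-1 (1 unit/reaction), in 0.1 M Tris/HCl pH 8.0 with 5 μM hematin, 18 mM L-epinephrine, 50 μM EDTA. Compound in DMSO was preincubated 5 min at room temperature, then arachidonic acid was added for 20 min at 37 °C. PGE2 was read by competitive EIA at 405 nm. IC50 came from regression on ≥3 concentrations, with four independent experiments. Selectivity was taken as the COX-2/COX-1 IC50 ratio.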

Series [6] relates to THP-1. The series is described as follows: Antiinflammatory activity against human THP1 cells of assessed as inhibition of LPS-induced TNFalpha protein synthesis at 10 uM pretreated for 1 hr before LPS challenge measured after 2 to 10 hrs. It counts as functional, cell-based.
Series [7] concerns THP-1. The series is described as follows: Antiinflammatory activity against human THP1 cells assessed as increase in LPS-induced ZFP36 gene expression at 10 uM pretreated for 1 hr before LPS challenge measured after 4 hrs by RT-qPCR relative to control.
Series [8] deals with RAW264.7. The series is described as follows: Antiinflammatory activity against mouse RAW264.7 cells assessed as nitric oxide production. In kind it is functional, cell-based.
Series [9] addresses T1, Prostaglandin G/H synthase 1 (Ovis aries, UniProt P05979).
T1 sequence (P05979 whole entry): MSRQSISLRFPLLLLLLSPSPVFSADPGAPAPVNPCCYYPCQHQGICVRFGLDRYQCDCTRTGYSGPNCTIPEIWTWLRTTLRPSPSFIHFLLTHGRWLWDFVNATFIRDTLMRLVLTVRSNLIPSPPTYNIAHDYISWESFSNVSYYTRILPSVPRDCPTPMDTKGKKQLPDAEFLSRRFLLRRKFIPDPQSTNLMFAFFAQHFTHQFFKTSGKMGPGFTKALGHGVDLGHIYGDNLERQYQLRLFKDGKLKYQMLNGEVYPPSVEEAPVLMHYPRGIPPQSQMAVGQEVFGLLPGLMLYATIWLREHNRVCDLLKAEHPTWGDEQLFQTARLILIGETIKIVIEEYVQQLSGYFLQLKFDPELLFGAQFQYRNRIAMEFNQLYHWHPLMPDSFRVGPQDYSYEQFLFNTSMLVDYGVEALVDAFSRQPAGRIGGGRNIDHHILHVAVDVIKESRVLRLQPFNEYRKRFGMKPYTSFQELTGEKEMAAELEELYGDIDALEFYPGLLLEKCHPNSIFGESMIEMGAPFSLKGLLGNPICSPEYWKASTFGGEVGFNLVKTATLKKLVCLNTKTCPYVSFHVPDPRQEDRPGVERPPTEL
The series is described as follows: Inhibition of ram seminal vesicle COX-1 assessed as PGE2 production from arachidonic acid after 20 mins enzyme immunoassay. It counts as tissue-based.

For series [10], the system named is THP-1. The series is described as follows: Antiinflammatory activity against human THP1 cells of assessed as inhibition of LPS-induced COX-2 gene expression at 10 uM pretreated for 1 hr before LPS challenge measured after 4 hrs by RT-qPCR. It counts as functional, cell-based. The essentials: as §1
Series [11] deals with RAW264.7. Description: Antiinflammatory activity against mouse RAW264.7 cells assessed as iNOS gene expression. In kind it is functional, cell-based.
Series [12] addresses T2, Prostaglandin G/H synthase 2 (Homo sapiens, UniProt P35354).
T2 sequence (P35354 whole entry): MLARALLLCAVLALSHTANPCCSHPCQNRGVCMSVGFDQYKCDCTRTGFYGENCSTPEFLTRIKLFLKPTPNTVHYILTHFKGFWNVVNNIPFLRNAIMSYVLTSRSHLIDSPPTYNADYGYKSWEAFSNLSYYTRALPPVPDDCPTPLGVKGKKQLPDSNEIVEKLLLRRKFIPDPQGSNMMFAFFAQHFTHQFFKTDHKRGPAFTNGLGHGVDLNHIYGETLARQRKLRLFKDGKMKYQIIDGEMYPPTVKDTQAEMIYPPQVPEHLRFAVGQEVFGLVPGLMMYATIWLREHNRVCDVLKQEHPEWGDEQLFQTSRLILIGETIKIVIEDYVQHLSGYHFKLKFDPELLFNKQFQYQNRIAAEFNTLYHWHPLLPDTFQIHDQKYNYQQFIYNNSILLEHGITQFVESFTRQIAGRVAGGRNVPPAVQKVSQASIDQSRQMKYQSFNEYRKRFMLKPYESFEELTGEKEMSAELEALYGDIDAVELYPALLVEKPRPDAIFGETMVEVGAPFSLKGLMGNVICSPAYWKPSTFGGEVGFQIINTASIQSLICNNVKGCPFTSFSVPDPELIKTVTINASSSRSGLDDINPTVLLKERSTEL
The series is described as follows: Inhibition of human recombinant COX-2 assessed as PGE2 production from arachidonic acid after 20 mins enzyme immunoassay.

Series [13] concerns THP-1. The series is described as follows: Antiinflammatory activity against human THP1 cells assessed as inhibition of LPS-induced NFKB p65 subunit translocation to nucleus at 10 uM pretreated for 1 hr before LPS challenge relative to control. In kind it is functional. The essentials: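 PMA-differentiated THP-1 macrophages pretreated 1 h (0.1% DMSO vehicle), then 1 μg/mL E. coli 0111:B4 LPS; harvested 1 h after LPS by trypsinization/scraping. Cytoplasmic and nuclear fractions separated; p65 quantified in each by transcription-factor ELISA-type kit, cytoplasm/nuclear ratio calculated. Means ± SE, three independent experiments, three measurements each.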

The subject of series [14] is THP-1. The series is described as follows: Antiinflammatory activity against human THP1 cells of assessed as inhibition of LPS-induced TNFalpha gene expression at 10 uM pretreated for 1 hr before LPS challenge measured after 2 to 10 hrs by RT-qPCR. It counts as functional, cell-based. The essentials: as §1

`CC(C)=CCc1c(-c2ccc(O)cc2O)oc2cc3c(c(O)c2c1=O)C=CC(C)(C)O3` [CUDRAFLAVONE B]: the “fold change (FC)” value in the series with THP-1 [1] is 5.8; in the series on THP-1 [13], 3.2. The figures for the Ratio with THP-1 [2], in the series with THP-1 [3] and in the series with THP-1 [7] were 5.8, 20 and 2, respectively. The CC50 at 24 h in series [4] was found to be 47600 nM. Further, the Ratio IC50 in series [5] was determined as 1.7. For the same compound, the result with THP-1 [6], in the series on THP-1 [10] and in the series with THP-1 [14] was Active. For the same compound, the Activity entry with RAW264.7 [8] and in the series with RAW264.7 [11] was “Dose-dependent effect” throughout. Further, the IC50 in series [9] came out at 1500 nM; in series [12], 2500 nM.
For `COc1ccc2c(c1)c(CC(=O)O)c(C)n2C(=O)c1ccc(Cl)cc1` [INDOMETHACIN], the result in the series on THP-1 [1], in the series with THP-1 [13] and in the series with THP-1 [14] was Active. Besides, the CC50 at 24 h in series [4] was above 100000 nM.

Broadly, the IC50 is the midpoint of a concentration-inhibition curve.
